Source: ChEMBL document CHEMBL1134642, “Dicationic bis(9-methylphenazine-1-carboxamides): relationships between biological activity and linker chain structure for a series of potent topoisomerase targeted anticancer drugs” (J Med Chem, 2001)
pIC50: −log10 of the molar value.

Key:
[1] = tested on: P388; assay: Inhibitory concentration required to reduce cell number to 50% of control cultures in P388 (murine leukemia cell line); assay type: functional, cell-based; details: Mus musculus
Method in brief: (§1)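 Murine P388 leukemia, Lewis lung carcinoma (LL), and human Jurkat leukemia (JLC) cells, plus amsacrine- and doxorubicin-resistant Jurkat derivatives (JLA, JLD), were grown with drug. Seeding per well was 4.5×10^3 (P388), 10^3 (LL) and 3.75×10^3 (Jurkat). Exposure was 3 days (P388) or 4 days (others). Growth was read by [3H]TdR uptake (P388) or sulforhodamine assay. IC50 is the drug concentration (nM) halving cell number versus controls. Ratios are JLA/JLC and JLD/JLC IC50. Independent assays were run in duplicate.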

[2] = Ratio of IC50 values obtained from Jurkat lines, (JLd /JLc); assay type: functional, Homo sapiens; method in brief: as §1
[3] = Inhibitory concentration required to reduce cell number to 50% of control cultures in JLc(Jurkat human leukemia); assay type: functional; method in brief: as §1
[4] = Ratio of IC50 values obtained from Jurkat lines, (JLa /JLc); assay type: functional, Homo sapiens; method in brief: as §1
[5] = tested on: Lewis lung carcinoma cell line; assay: Inhibitory concentration required to reduce cell number to 50% of control cultures in LL(Lewis lung carcinoma cell line); assay type: functional, cell-based; details: Mus musculus; method in brief: as §1
[6] = tested on: HT-29; assay: Inhibitory concentration required to reduce cell growth to 50% of control cultures in the HT-29 human cell line; assay type: functional
[7] = tested on: MCF7; assay: Inhibitory concentration required to reduce cell growth to 50% of control cultures in the MCF-7 human cell line; assay type: functional
[8] = tested on: SK-OV-3; assay: Inhibitory concentration required to reduce cell growth to 50% of control cultures in the SKOV3 human cell line; assay type: functional
[9] = tested on: CAKI-1; assay: Inhibitory concentration required to reduce cell growth to 50% of control cultures in the CAK1 human cell line; assay type: functional
[10] = Inhibitory concentration required to reduce cell growth to 50% of control cultures in the NCI-ADR human cell line; assay type: functional; details: NCI/ADR-RES
[11] = (§2) Average GI50 value for the drug over the whole cell line panel; assay type: functional
[12] = tested on: HCT-116; assay: Inhibitory concentration required to reduce cell growth to 50% of control cultures in the HTC116 human cell line; assay type: functional
[13] = Concentration of the drug to reduce cell number to 50% of controls in AuxB1 cell line; assay type: functional, cell-based
[14] = tested on: MOLT-4; assay: Inhibitory concentration of the drug resulting in inhibition of cell growth to 50% of controls in MOLT-4 (human leukemia); assay type: functional, cell-based
[15] = Ratio of IC50 values obtained from D3F-C10 and D3F cell lines; assay type: functional
[16] = tested on: U-937; assay: Inhibitory concentration of the drug resulting in inhibition of cell growth to 50% of controls in U937 (human leukemia); assay type: functional, cell-based
[17] = tested on: D3F; assay: Concentration of the drug to reduce cell number to 50% of controls in D3F cell line; assay type: functional, cell-based
[18] = Ratio of IC50 values obtained from CHrC5 and AuxB1 cell lines; assay type: functional
[19] = tested on: Lewis lung carcinoma cell line; assay: Inhibitory concentration required to reduce cell number to 50% of control cultures in LL (Lewis lung carcinoma cell line); assay type: functional, cell-based; details: Mus musculus; method in brief: as §1
[20] = tested on: Whole cell line panel; assay: as §2; assay type: functional
[21] = tested on: HT-29; assay: Inhibitory concentration of the drug resulting in inhibition of cell growth to 50% of controls in HT-29 (human colon); assay type: functional, cell-based
[22] = tested on: Mus musculus; assay: In vivo activity in colon 38 model for tumor growth delay after i.p. administration of 8.9 mg/kg in C57/B1 mice; assay type: functional; details: route intraperitoneal
Method in brief: (§3)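 Treatment started at about 4 mm diameter, with 5 mice per group. Hydrochloride salts in distilled water were given intraperitoneally at 0.01 mL/g, q4d × 3. Calliper measurements were taken three times weekly; volume = 0.52·a²·b. Growth delay is the time for mean tumour volume to reach 4-fold pretreatment volume.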

[23] = tested on: Mus musculus; assay: In vivo activity in HT-29 model for tumor growth delay after i.p. administration of 13.3 mg/kg in nude mice; details: route intraperitoneal
[24] = tested on: Mus musculus; assay: In vivo activity in colon 38 model for tumor growth delay after i.p. administration of 20 mg/kg in C57/B1 mice; assay type: functional; details: route intraperitoneal; method in brief: as §3
[25] = tested on: Mus musculus; assay: In vivo activity in colon 38 model for tumor growth delay after i.p. administration of 13.3 mg/kg in C57/B1 mice; assay type: functional; details: route intraperitoneal; method in brief: as §3
[26] = tested on: Mus musculus; assay: In vivo activity in HT-29 model for tumor growth delay after i.p. administration of 20 mg/kg in nude mice; details: route intraperitoneal
[27] = tested on: Mus musculus; assay: In vivo activity in colon 38 model for tumor growth delay after i.p. administration of 30 mg/kg in C57/B1 mice; assay type: functional; details: route intraperitoneal; method in brief: as §3

Row | Structure (SMILES) | pIC50 [1] | Ratio [2] | pIC50 [3] | Ratio [4] | pIC50 [5] | also measured
1 | Cc1cccc2nc3cccc(C(=O)NCCCNCCCNCCCNC(=O)c4cccc5nc6cccc(C)c6nc45)c3nc12 | 6.37 | 1 | 8.89 | 0.5 | 7.51 | 
2 | Cc1cccc2nc3cccc(C(=O)NCCN(C)CCCN(C)CCNC(=O)c4cccc5nc6cccc(C)c6nc45)c3nc12 | 8.80 | 0.8 | 10.10 | 0.4 | 9.52 | GI50 [6]: < 10 nM; GI50 [7]: < 10 nM; GI50 [8]: < 0.1 nM; GI50 [9]: < 0.1 nM; GI50 [10]: < 0.1 nM; GI50 [11]: 0.29 nM; GI50 [12]: < 0.1 nM
3 | Cc1cccc2nc3cccc(C(=O)NCCCNCCCCNCCCNC(=O)c4cccc5nc6cccc(C)c6nc45)c3nc12 | 6.06 | 1.2 | 8.06 | 0.2 | 6.95 | GI50 [6]: 366 nM; GI50 [7]: 74 nM; GI50 [8]: 13600 nM; GI50 [9]: 8280 nM; GI50 [10]: 906 nM; GI50 [11]: 2000 nM; GI50 [12]: 335 nM
4 | Cc1cccc2nc3cccc(C(=O)NCCNCCCNCCNC(=O)c4cccc5nc6cccc(C)c6nc45)c3nc12 | 8.13 | 0.6 | 9.62 | 0.7 | 8.92 | 
5 | Cc1cccc2nc3cccc(C(=O)NCCCN4CCN(CCCNC(=O)c5cccc6nc7cccc(C)c7nc56)CC4)c3nc12 | 7.32 | 0.7 | 8.89 | 0.8 | 9.34 | 
6 | Cc1cccc2nc3cccc(C(=O)NCCN(C)C)c3nc12 | 7.74 | 1.1 | 6.68 | 1.1 | 7.41 | 
7 | Cc1cccc2nc3cccc(C(=O)NCCCCNCCCCNCCCCNC(=O)c4cccc5nc6cccc(C)c6nc45)c3nc12 | 6.05 | 0.9 | 7.17 | 0.3 | 6.54 | 
8 | Cc1cccc2cc3cccc(C(=O)NCCN(C)C)c3nc12 |  | 4.8 | 7.34 | 4.6 | 8.25 | 
9 | CCCN(CCNC(=O)c1cccc2nc3cccc(C)c3nc12)CCN(CCC)CCNC(=O)c1cccc2nc3cccc(C)c3nc12 | 6.60 | 0.8 | 7.34 | 0.5 | 6.92 | 
10 | Cc1cccc2nc3cccc(C(=O)NCCCN(C)CCCNC(=O)c4cccc5nc6cccc(C)c6nc45)c3nc12 |  | 0.6 | 8.25 | 0.6 |  | pIC50 [13]: 9.24; pIC50 [14]: 9.46; Ratio [15]: 0.57; pIC50 [16]: 8.16; GI50 [6]: < 10 nM; pIC50 [17]: 8.54; GI50 [7]: < 10 nM; GI50 [8]: 220 nM; Ratio [18]: 31.3; pIC50 [19]: 8.48; GI50 [9]: < 10 nM; GI50 [10]: 19 nM; GI50 [20]: 20 nM; GI50 [12]: < 10 nM; pIC50 [21]: 8.82
11 | Cc1cccc2nc3cccc(C(=O)NCCNCCNCCNC(=O)c4cccc5nc6cccc(C)c6nc45)c3nc12 | 7.68 | 0.9 | 9.74 | 0.5 | 8.55 | pIC50 [13]: 8.43; Growth delay [22]: 2.8 days; pIC50 [14]: 11.21; Ratio [15]: 0.91; pIC50 [16]: 10.33; GI50 [6]: < 10 nM; pIC50 [17]: 8.36; Growth delay [23]: 2.4 days; GI50 [7]: < 10 nM; GI50 [8]: < 10 nM; Ratio [18]: 47.1; GI50 [9]: < 10 nM; GI50 [10]: 15 nM; GI50 [11]: 13 nM; Growth delay [24]: 7 days; GI50 [12]: < 10 nM; pIC50 [21]: 10.10; Growth delay [25]: 4 days
12 | Cc1cccc2nc3cccc(C(=O)NCCCCN4CCN(CCCCNC(=O)c5cccc6nc7cccc(C)c7nc56)CC4)c3nc12 | 7.02 | 0.5 | 8.96 | 0.5 | 9.47 | 
13 | Cc1cccc2nc3cccc(C(=O)NCCCNCCNCCCNC(=O)c4cccc5nc6cccc(C)c6nc45)c3nc12 | 6.13 | 1.3 | 8.77 | 0.4 | 7.46 | GI50 [6]: 27 nM; GI50 [7]: 24 nM; GI50 [8]: 8890 nM; GI50 [9]: 1000 nM; GI50 [10]: 8030 nM; GI50 [11]: 524 nM; GI50 [12]: 21 nM
14 | Cc1ccc(Cl)c2nc3cccc(C(=O)NCCNCCNCCNC(=O)c4cccc5nc6c(Cl)ccc(C)c6nc45)c3nc12 | 7.43 | 0.8 | 9.22 | 0.4 | 8.00 | 
15 | CCN(CCNC(=O)c1cccc2nc3cccc(C)c3nc12)CCN(CC)CCNC(=O)c1cccc2nc3cccc(C)c3nc12 | 6.77 | 0.7 | 7.80 | 0.6 | 7.32 | 
16 | Cc1cccc2nc3cccc(C(=O)NCCN(C)CCN(C)CCNC(=O)c4cccc5nc6cccc(C)c6nc45)c3nc12 | 7.48 | 0.6 | 8.28 | 0.4 | 7.70 | 
17 | Cc1ccc(C)c2nc3c(C(=O)NCCNCCNCCNC(=O)c4cccc5nc6c(C)ccc(C)c6nc45)cccc3nc12 | 8.08 | 0.6 | 9.22 | 0.5 | 8.41 | pIC50 [13]: 8.35; Growth delay [22]: 2.8 days; pIC50 [14]: 10.17; Ratio [15]: 0.77; pIC50 [16]: 9.28; Growth delay [26]: 7.8 days; pIC50 [17]: 8.19; Ratio [18]: 30.3; Growth delay [27]: 7.5 days; Growth delay [24]: 4.4 days; pIC50 [21]: 9.82; Growth delay [25]: 2.4 days
18 | Cc1cccc2nc3cccc(C(=O)NCCN4CCN(CCNC(=O)c5cccc6nc7cccc(C)c7nc56)CC4)c3nc12 | 5.65 | 0.9 | 7.96 | 0.6 | 7.92 | 
19 | O=C1c2cccc3cccc(c23)C(=O)N1CCNCCCNCCN1C(=O)c2cccc3cccc(c23)C1=O [ELINAFIDE] | 8.82 | 0.6 | 9.15 | 0.3 | 7.96 | pIC50 [14]: 10.43; pIC50 [16]: 9.47; pIC50 [21]: 9.82
